What was measured:
Assay type in all cases: functional
[1] = test system: Mus musculus; test: Compound was tested for Trypanocidal Activity in mice at 25 mg/kg; 4/5
[2] = test system: Mus musculus; test: Compound was tested for Trypanocidal Activity in mice at 10 mg/kg; 1/20
[3] = test system: Mus musculus; test: Compound was tested for Trypanocidal Activity in mice at 40 mg/kg; 1/5
[4] = test system: Mus musculus; test: Compound was tested for Trypanocidal Activity in mice at 6 mg/kg; 0/10
[5] = test system: Mus musculus; test: Compound was tested for Trypanocidal Activity in mice at 15 mg/kg; 11/20
[6] = test system: Mus musculus; test: Compound was tested for Trypanocidal Activity in mice at 10 mg/kg; 10/10
[7] = test system: Mus musculus; test: Compound was tested for Trypanocidal Activity in mice at 2.5 mg/kg; 20/20
[8] = test system: Mus musculus; test: Compound was tested for Trypanocidal Activity in mice at 6 mg/kg; 20/20
[9] = test system: Mus musculus; test: Compound was tested for Trypanocidal Activity in mice at 0.6 mg/kg; 20/30
[10] = test system: Mus musculus; test: Compound was tested for Trypanocidal Activity in mice at 60 mg/kg; 0/5
[11] = test system: Mus musculus; test: Compound was tested for Trypanocidal Activity in mice at 40 mg/kg; 0/5
[12] = species: Mus musculus; test: Effective dose against Trypanosoma brucei infection in mice
Outline: (§1)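 Female Swiss-Webster mice (20–25 g) were infected ip with 5×10^4 T. brucei EATRO 110 organisms in fresh mouse blood diluted with minimum essential medium. Groups of 5 or 10 received a single ip dose in normal saline (solution or milled suspension, 20 μL/g) 6 h post-infection. Deaths within 72 h were scored as toxic. Survivors aparasitemic at 28 days (tail-blood wet films, phase contrast) counted as cures. ED50 was computed by Bliss/Litchfield–Wilcoxon, excluding toxic dosages.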

[13] = test system: Mus musculus; test: Compound was tested for Trypanocidal Activity in mice at 0.25 mg/kg; 0/30
[14] = test system: Mus musculus; test: Compound was tested for Trypanocidal Activity in mice at 1.5 mg/kg; 10/10
[15] = test system: Mus musculus; test: Compound was tested for Trypanocidal Activity in mice at 0.15 mg/kg; 0/10
[16] = test system: Mus musculus; test: Compound was tested for Trypanocidal Activity in mice at 4 mg/kg; 9/10
[17] = test system: Mus musculus; test: Compound was tested for Trypanocidal Activity in mice at 0.4 mg/kg; 19/35
[18] = test system: Mus musculus; test: Compound was tested for Trypanocidal Activity in mice at 15 mg/kg; 10/10
[19] = test system: Mus musculus; test: Compound was tested for Trypanocidal Activity in mice at 1.0 mg/kg; 8/10
[20] = test system: Mus musculus; test: Compound was tested for Trypanocidal Activity in mice at 6 mg/kg; 0/5
[21] = test system: Mus musculus; test: Compound was tested for Trypanocidal Activity in mice at 150 mg/kg; 1/5
[22] = test system: Mus musculus; test: Compound was tested for Trypanocidal Activity in mice at 60 mg/kg; 9/25; outline: as §1
[23] = test system: Mus musculus; test: Compound was tested for Trypanocidal Activity in mice at 10 mg/kg; 0/5
[24] = test system: Mus musculus; test: Compound was tested for Trypanocidal Activity in mice at 15 mg/kg; 0/10
[25] = test system: Mus musculus; test: Compound was tested for Trypanocidal Activity in mice at 25 mg/kg; 1/20
[26] = test system: Mus musculus; test: Compound was tested for Trypanocidal Activity in mice at 100 mg/kg; 3/10
[27] = test system: Mus musculus; test: Compound was tested for Trypanocidal Activity in mice at 40 mg/kg; 12/25
[28] = test system: Mus musculus; test: Compound was tested for Trypanocidal Activity in mice at 40 mg/kg; 9/10
[29] = test system: Mus musculus; test: Compound was tested for Trypanocidal Activity in mice at 60 mg/kg; 7/10; outline: as §1
[30] = test system: Mus musculus; test: Compound was tested for Trypanocidal Activity in mice at 25 mg/kg; 10/10
[31] = test system: Mus musculus; test: Compound was tested for Trypanocidal Activity in mice at 4 mg/kg; 24/45
[32] = test system: Mus musculus; test: Compound was tested for Trypanocidal Activity in mice at 100 mg/kg; 1/5
[33] = test system: Mus musculus; test: Compound was tested for Trypanocidal Activity in mice at 2.5 mg/kg; 6/25
[34] = test system: Mus musculus; test: Compound was tested for Trypanocidal Activity in mice at 6 mg/kg; 32/45
[35] = test system: Mus musculus; test: Compound was tested for Trypanocidal Activity in mice at 1.5 mg/kg; 0/10
[36] = test system: Mus musculus; test: Compound was tested for Trypanocidal Activity in mice at 10 mg/kg; 22/30
[37] = test system: Mus musculus; test: Compound was tested for Trypanocidal Activity in mice at 25 mg/kg; 8/10
[38] = test system: Mus musculus; test: Compound was tested for Trypanocidal Activity in mice at 40 mg/kg; 10/10
[39] = test system: Mus musculus; test: Compound was tested for Trypanocidal Activity in mice at 1.5 mg/kg; 0/15
[40] = test system: Mus musculus; test: Compound was tested for Trypanocidal Activity in mice at 6 mg/kg; 14/20
[41] = test system: Mus musculus; test: Compound was tested for Trypanocidal Activity in mice at 4 mg/kg; 11/20
[42] = test system: Mus musculus; test: Compound was tested for Trypanocidal Activity in mice at 15 mg/kg; 9/10
[43] = test system: Mus musculus; test: Compound was tested for Trypanocidal Activity in mice at 100 mg/kg; 0/5
[44] = test system: Mus musculus; test: Compound was tested for Trypanocidal Activity in mice at 2.5 mg/kg; 3/20
[45] = test system: Mus musculus; test: Compound was tested for Trypanocidal Activity in mice at 15 mg/kg; 0/5
[46] = test system: Mus musculus; test: Compound was tested for Trypanocidal Activity in mice at 25 mg/kg; 0/5
[47] = test system: Mus musculus; test: Compound was tested for Trypanocidal Activity in mice at 15 mg/kg; 16/20
[48] = test system: Mus musculus; test: Compound was tested for Trypanocidal Activity in mice at 6 mg/kg; 9/20
[49] = test system: Mus musculus; test: Compound was tested for Trypanocidal Activity in mice at 4 mg/kg; 0/5
[50] = test system: Mus musculus; test: Compound was tested for Trypanocidal Activity in mice at 25 mg/kg; 7/10
[51] = test system: Mus musculus; test: Compound was tested for Trypanocidal Activity in mice at 10 mg/kg; 14/20

SMILES: C/C(=N\NC(=N)N)c1cncc(/C(C)=N/NC(=N)N)c1.Cl
- Cures/total [1]: 4
- Cures/total [2]: 1
- Cures/total [3]: 1
- Cures/total [4]: 0
- Cures/total [5]: 11

SMILES: C/C(=N\NC(=N)N)c1cc(/C(C)=N/NC(=N)N)cc(/C(C)=N/NC(=N)N)c1.Cl
- Cures/total [6]: 10
- Cures/total [7]: 20
- Cures/total [1]: 4
- Cures/total [8]: 20
- Cures/total [9]: 20
- Cures/total [10]: 0
- Cures/total [11]: 0
- ED50 [12]: 0.47 mg/kg
- Cures/total [13]: 0
- Cures/total [14]: 10
- Cures/total [15]: 0
- Cures/total [16]: 9
- Cures/total [17]: 19
- Mice cured (number) [18]: 10
- Cures/total [19]: 8

SMILES: C/C(=N\NC(=N)N)c1cc(/C(C)=N/NC(=N)N)cc([N+](=O)[O-])c1.Cl
- Cures/total [20]: 0
- Cures/total [21]: 1
- Cures/total [22]: 9
- Cures/total [23]: 0
- Cures/total [24]: 0
- Cures/total [25]: 1
- Cures/total [26]: 3
- Cures/total [27]: 12

SMILES: C/C(=N\NC(=N)N)c1cccc(/C(C)=N/NC(=N)N)c1.Cl [BIS(GUANYLHYDRAZONE) ;2M HYDROCHLORIDE]
- Cures/total [28]: 9
- Cures/total [29]: 7
- Cures/total [30]: 10
- ED50 [12]: 4.2 mg/kg
- Cures/total [31]: 24
- Cures/total [32]: 1
- Cures/total [33]: 6
- Mice cured (number) [18]: 10
- Cures/total [34]: 32
- Cures/total [35]: 0
- Cures/total [36]: 22

SMILES: C/C(=N\NC(=N)N)c1cc(C)cc(/C(C)=N/NC(=N)N)c1.Cl
- Cures/total [6]: 10
- Cures/total [37]: 8
- Cures/total [10]: 0
- ED50 [12]: 4.1 mg/kg
- Cures/total [38]: 10
- Cures/total [39]: 0
- Cures/total [40]: 14
- Cures/total [41]: 11
- Cures/total [42]: 9
- Cures/total [43]: 0
- Cures/total [44]: 3

SMILES: Br.C/C(=N\NC1=NCCN1)c1cccc(/C(C)=N/NC2=NCCN2)c1
- Cures/total [11]: 0
- Cures/total [45]: 0
- Cures/total [23]: 0
- Cures/total [46]: 0

SMILES: C/C(=N\NC(=N)N)c1cccc(/C(C)=N/NC(=N)N)c1[N+](=O)[O-].Cl
- Cures/total [11]: 0
- Cures/total [24]: 0
- Cures/total [46]: 0

SMILES: C/C(=N\NC(=N)N)c1cc(O)cc(/C(C)=N/NC(=N)N)c1.Cl
- Cures/total [47]: 16
- Cures/total [10]: 0
- Cures/total [3]: 1
- Cures/total [48]: 9
- ED50 [12]: 7.3 mg/kg
- Cures/total [49]: 0
- Cures/total [50]: 7
- Cures/total [51]: 14
